A selection: hits, their analogues and other compounds. The true share with any hit is near 2%.
C8 TRAIL sens = viability loss with TRAIL in NB7+C8 cells, primary screen, TRAIL sensitizer project, cell-based, ATPlite luminescence; actives 1% (n = 360,000); inhibition (viability loss, TRAIL sensitization), % at 10 µM;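 active = compounds causing at least 50% loss of cell viability in the single-dose screen, relative to plate controls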
HSP90 refold inh = HSP90 inhibitors, primary screen, cell lysate, luminescence; Rabbit reticulocyte lysate, luciferase refolding luminescence, 3 h; actives 0.91% (n = 290,000); inhibition, % at 5.6 µM;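 active = inhibition above the screen-wide mean plus 3 SD, computed separately per campaign, cut at about 16% in these data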;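 also: 0% = DMSO wells and 100% = 60 µM geldanamycin wells; inhibitors lower the luminescence because luciferase stays unfolded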
PPC-1+TRAIL kill = compounds killing PPC-1 cancer cells with TRAIL present, primary screen, TRAIL potentiator project, ATPLite luminescence, uHTS; PPC-1 cells + TRAIL, ATPLite viability luminescence; cell killing (% activity), % at 4 µM or 5 µM; actives 0.41% (n = 220,000); AID 1443, 2008;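 active = cell killing above 50% in the first pass at 4 µM, then a duplicate retest at 5 µM averaging 50% or more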;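 also: plate controls were cells with TRAIL plus DMSO for no effect and medium-only wells lacking cells for full effect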
FLuc inh counter = firefly luciferase enzyme inhibitors, primary screen, artefact control for luciferase-based inhibitor screens, biochemical, luminescence, ATPLite | Luciferin 4-monooxygenase (Photinus pyralis), P08659 | 10 min | inhibition, % at 10 µM | actives 1.5% (n = 200,000) | AID 1006, 2008;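 active = inhibition above about 50% when tested at 10 µM, limit read from the data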
Target sequence (P08659 whole entry, looked up): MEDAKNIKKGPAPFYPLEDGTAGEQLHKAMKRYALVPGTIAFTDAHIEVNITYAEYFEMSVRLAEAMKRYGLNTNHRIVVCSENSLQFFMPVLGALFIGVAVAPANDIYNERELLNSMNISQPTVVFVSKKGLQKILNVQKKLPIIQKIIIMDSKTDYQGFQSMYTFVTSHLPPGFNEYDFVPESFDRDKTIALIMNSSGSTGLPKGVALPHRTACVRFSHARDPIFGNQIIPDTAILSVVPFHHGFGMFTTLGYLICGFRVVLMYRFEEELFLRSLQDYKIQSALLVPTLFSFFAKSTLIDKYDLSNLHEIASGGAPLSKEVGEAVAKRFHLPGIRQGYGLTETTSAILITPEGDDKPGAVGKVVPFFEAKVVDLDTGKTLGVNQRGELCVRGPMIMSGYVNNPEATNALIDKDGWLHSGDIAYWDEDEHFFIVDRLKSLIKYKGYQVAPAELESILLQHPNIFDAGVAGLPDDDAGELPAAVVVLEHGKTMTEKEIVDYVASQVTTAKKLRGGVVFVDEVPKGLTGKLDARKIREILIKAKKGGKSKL
FLuc act counter = FLuc activators, initial screening, artefact control for FLuc-dependent activation tests, biochemical, ATPlite luminescence; ATPlite luciferase biochemical, 10 min; 0 = ATP-free wells, 1 = DMSO control; activation factor at 10 µM; 200,000 tested, under 10 active; Luciferin 4-monooxygenase (Photinus pyralis), P08659;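 active = luciferase activation factor, scaled between plate controls, of at least 2 with compound at 10 µM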
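System: Luciferase/luciferin detection reagent, cell-free biochemical luciferase assay | Medium: PBS buffer for ATP | Dosing: Test compounds dosed from 2 mM stocks in 100% DMSO | Timing: 10 min at ambient temperature | Signal: Luminescence measurement of luciferase light output | Evaluation: Luciferase activation, seen as luminescence increase over controls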
* hit, by the source's call; . = not tested or not shown.

SMILES	C8 TRAIL sens	HSP90 refold inh	PPC-1+TRAIL kill	FLuc inh counter	FLuc act counter
Cc1ccc(-n2nnc(-c3cccnc3Cl)n2)cc1	61*	10	40	72*	0.3
NS(=O)(=O)c1cccc(NC(=O)/C=C/c2cccs2)c1	32	3	42	73*	0.3
Cc1ccc(C(=O)N/N=C/c2cccc(OC(=O)/C=C/c3ccco3)c2)cn1	45	-2	24	24	0.8
COc1cc2oc(=O)cc(CN3CCN(C(C)=O)CC3)c2cc1Cl	-15	.	.	.	.
O=c1[nH]c(N/N=C\c2ccc(F)cc2)nc2ccccc12	44	-2	29	64*	0.4
CCOC(=O)CNC(=O)CSc1nc(C)cc(C)c1C#N	21	8	18	0	1
O=C(Nc1ccccc1OC(F)F)c1ccccc1	-6	0	25	-12	1.1
Nc1c2c(nc3sc4c(c13)CCCC4)-c1ccccc1CC2	66*	9	42	.	.
O=C(NC1=NCCS1)c1sc2ccccc2c1Cl	35	-2	35	56*	0.4
Cc1cccc(NC(=O)C2CCN(S(=O)(=O)c3c(C)noc3C)CC2)c1	-1	-4	.	.	.
CC(C)Oc1ccc(C(CC(=O)O)NC(=O)C(Sc2ccccc2)c2ccccc2)cc1 (stereo not drawn)	1	0	1	-8	1.1
O=C(Nc1ccc(OCc2ccccc2)cc1)Nc1nnc([C@H]2C[C@H](O)[C@@H](CO)O2)s1	-1	.	.	.	.
O=C(CNC(=O)c1ccc(Br)o1)NCC1CCCCC1	-7	.	.	.	.
CCCCC(CC)CN1C(=O)/C(=C/c2ccncc2)SC1=S (stereo not drawn)	86*	-1	3	0	1
COc1ccc(C(=O)NCCn2cc(SCC(=O)NCc3ccco3)c3ccccc32)cc1	-1	59*	-25	9	0.9
Fc1ccc(/C=N/c2c(-c3ccc(F)cc3)nc3n2CCS3)cc1	2	2	5	-4	1
Cc1cc2c(cc1C)NC(=O)CC(c1ccccc1)=N2	21	.	.	.	.
O=C(NCc1ccc(Cl)cc1)C(=O)Nc1nccs1	7	-6	22	-5	1
CCN=c1scc(-c2ccccc2)n1/N=C/c1ccccn1	89*	12	50	74*	0.3
Cc1cc(C)c(NN=c2c(=O)c3ccccc3c2=O)c(C)c1	-6	5	1	23	0.8
COc1cc(C(=O)NC(CCSC)C(=O)Nc2ccc(N3CCOCC3)cc2)cc(OC)c1OC (stereo not drawn)	3	.	.	.	.
Cc1nc(NC(=O)c2ccc(Cl)cc2)sc1-c1csc(Nc2cccc(F)c2)n1	.	69*	-5	13	0.9
O=C(CCNC(=O)c1ccccc1Cl)Nc1cccc(S(=O)(=O)N2CCCC2)c1	-9	.	.	.	.
CC(C)NC(=S)N/N=C/c1sc(N2CCCCC2)nc1-c1cccs1	15	2	27	53*	0.5
O=C(Nc1cc(-c2ccccc2)nn1C1CCCCC1)c1ccc(Cl)cc1	7	.	.	.	.
SMILES	C8 TRAIL sens	HSP90 refold inh	PPC-1+TRAIL kill	FLuc inh counter	FLuc act counter
O=C(Nc1ccc(OCC(F)(F)C(F)F)c(C(F)(F)F)c1)c1ccccc1O	58*	-4	1	3	1
CCn1cnc2cc(NC(=O)c3cccs3)ccc21	23	0	17	51*	0.5
COC(=O)c1ccc(COc2ccc3c(C)c(C)c(=O)oc3c2C)o1	.	3	15	5	0.9
Cc1ccc(-c2nc(-c3cccnc3)no2)c(C)c1	37	-3	38	65*	0.4
O=C(Nc1ccc2c(c1)OCCO2)C(=O)c1c[nH]c2ccccc12	82*	15	.	.	.
CN(C)c1ccc(-c2noc(-c3ccccc3O)n2)cc1	41	3	33	58*	0.4
CCCC(C)(C)C(=O)N1CCC1(C)C(=O)Nc1cccc2ccccc12 (stereo not drawn)	14	.	.	.	.
CC12CC3(C)CC(C)(C1)CC(C(=O)NC(=S)N1CCCC1)(C2)C3	0	-1	.	-5	1.1
Cc1csc(NC(=O)/C=C/c2ccc3c(c2)OCO3)n1	71*	3	57*	77*	0.2

From PubChem BioAssay
